Screening data as filed in PubChem BioAssay.
Shown are actives, neighbours in structure and some others; about 1.7% of the full set was active somewhere.
Neddyl block = inhibitors of human cullin neddylation; P61081+Q13564; TR-FRET cullin neddylation, biochemical; inhibition, % at 25 µM; actives 0.58% (n = 360,000); in the data active means inhibition above about 36%
Pemphigus Ab inh = inhibitors of pemphigus antibody binding to human desmoglein-3; P32926; DSG3-coupled beads, scFv-anti-DSG3-GFP binding, flow cytometry; stronger effect = lower value; actives 0.48% (n = 310,000); AID 588358; binding (percent of control), % at 10 µM;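 active means binding more than 3 SD below its plate's average and above zero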;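 further: hits lower antibody fragment binding to DSG3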
Efflux pump mplx = blocks antifungal efflux pumps in multiplex yeast assay | S. cerevisiae Candida pump triplex, Nile Red efflux | inhibition, % at 10 µM | actives 0.44% (n = 330,000) | AID 485275;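 active means plate passing quality check with inhibition over a set limit, or well fluorescence over plate mean plus 4 SD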;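 further: Nile Red retained in pooled yeast measured as flow cytometry median fluorescence; higher means more Nile Red kept so more efflux inhibition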
Arr AP2 block = inhibitors of human beta-arrestin and AP2 interaction; FITC-arrestin peptide / GST-AP2 beads, flow cytometry; AP2 beta2 appendage carries R879A mutation; inhibition, % at 10 µM; actives 0.31% (n = 340,000); AID 504490;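 active means inhibition above a set limit, near 3 SD of compounds lacking own fluorescence, cut at about 54% in these data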
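Material – GST-tagged AP2 beta2-adaptin appendage (R879A) on 4 µm glutathione beads · Probe or stimulus – fluorescein-tagged arrestin peptide at 50 nM final · Timing – 12 min plus 1 h, RT · Detection – bead flow cytometry, FITC channel · Read-out basis – inhibition as reduced fluorescein signal on beads, percent · Medium – PBS plus Tween 20 (0.05%) and BSA (0.1%)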
Arr-AP2 CP1 = blocks beta-arrestin peptide binding to human AP2. inhibition, % at 10 µM. AID 504908. shares compounds with Arr AP2 block. GST-AP2 beads, FITC arrestin peptide binding, flow cytometry; GST-fused beta2-adaptin appendage, R879A mutant. actives 2% (n = 1,300);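 active means inhibition above a set limit, roughly 3 SD of non-fluorescent compound noise, cut at about 38% in these data; inactive means inhibition at or below that limit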;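 further: loss of bead fluorescence from 50 nM FITC arrestin peptide bound to appendage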
Target sequence (P63010 whole entry, looked up, the tested form may be a part, one chain of several): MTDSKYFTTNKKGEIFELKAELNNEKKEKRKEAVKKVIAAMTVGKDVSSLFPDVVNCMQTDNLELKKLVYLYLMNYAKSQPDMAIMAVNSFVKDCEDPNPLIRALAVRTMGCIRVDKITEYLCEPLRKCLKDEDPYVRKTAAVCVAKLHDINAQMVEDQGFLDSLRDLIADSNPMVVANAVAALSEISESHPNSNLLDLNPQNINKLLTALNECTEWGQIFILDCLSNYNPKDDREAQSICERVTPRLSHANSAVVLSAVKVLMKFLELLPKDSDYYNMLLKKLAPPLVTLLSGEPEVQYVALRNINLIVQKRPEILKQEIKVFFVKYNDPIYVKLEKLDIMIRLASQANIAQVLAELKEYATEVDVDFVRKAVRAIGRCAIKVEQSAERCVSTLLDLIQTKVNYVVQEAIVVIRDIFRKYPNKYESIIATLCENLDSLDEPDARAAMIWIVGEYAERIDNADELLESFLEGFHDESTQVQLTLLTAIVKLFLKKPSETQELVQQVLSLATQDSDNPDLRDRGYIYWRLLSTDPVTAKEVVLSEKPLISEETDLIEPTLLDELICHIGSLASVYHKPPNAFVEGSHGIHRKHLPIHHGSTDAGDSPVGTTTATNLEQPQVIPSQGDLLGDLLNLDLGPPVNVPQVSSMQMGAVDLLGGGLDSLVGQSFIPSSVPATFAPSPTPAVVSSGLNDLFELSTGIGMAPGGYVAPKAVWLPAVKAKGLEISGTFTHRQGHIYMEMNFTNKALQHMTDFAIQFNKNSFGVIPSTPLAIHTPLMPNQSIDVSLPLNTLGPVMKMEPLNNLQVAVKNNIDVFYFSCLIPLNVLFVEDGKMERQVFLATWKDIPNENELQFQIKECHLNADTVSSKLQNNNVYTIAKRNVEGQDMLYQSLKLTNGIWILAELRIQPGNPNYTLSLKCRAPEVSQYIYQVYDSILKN
GST GSH counter = counter-screen for beta-arrestin AP2 inhibitors: GST-GSH bead binding | shares compounds with Arr AP2 block | GST-fluorescein binding to GSH beads, fluorescence | inhibition, % at 10 µM | actives 2% (n = 1,300) | AID 588338;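 active means inhibition above 50%, about 3 SD of the inhibition seen with non-fluorescent compounds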;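 further: fluorescein maleimide labelled GST captured on 4 micron glutathione beads; higher means more loss of bead fluorescence from quenching or blocked binding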
Hits are given with their value.

Results for CCOC(=O)C1=CC[C@H]2c3c(c4ccc(OC)cc4n3C)C(=O)C1N2S(=O)(=O)c1ccc(C)cc1 ?
Pemphigus Ab inh: inactive; Efflux pump mplx: inactive; Arr AP2 block: 58; Arr-AP2 CP1: inactive; GST GSH counter: inactive

What do the screens show for `CCSc1cc(N2CCCC2)nc(-c2cccc(C)c2)n1`?
Neddyl block: inactive; Pemphigus Ab inh: inactive; Efflux pump mplx: inactive; Arr AP2 block: inactive

What do the screens show for `COc1ccc2ccccc2c1C=NN1CCCCC1`?
Neddyl block: inactive; Pemphigus Ab inh: inactive

Results for COc1ccc(S(=O)(=O)N2CCCC(C(=O)N3CCCC3)C2)cc1OC (centres undefined) ?
Neddyl block: inactive; Pemphigus Ab inh: inactive; Efflux pump mplx: inactive; Arr AP2 block: 69.1; Arr-AP2 CP1: inactive; GST GSH counter: inactive

What do the screens show for `O=C(NC1CC2CCCC(C1)N2C(=S)NCCc1ccccc1)C1CC1` (centres undefined)?
Neddyl block: inactive; Pemphigus Ab inh: inactive; Efflux pump mplx: inactive; Arr AP2 block: 55.8; Arr-AP2 CP1: inactive; GST GSH counter: inactive

What do the screens show for `Cn1c(SCc2ccccc2)nnc1-c1cnccn1`?
Neddyl block: inactive; Efflux pump mplx: inactive; Arr AP2 block: inactive

Results for COc1ccc(/C=N\NC(=O)c2ccccc2)cc1COc1ccc(F)cc1 ?
Neddyl block: inactive; Pemphigus Ab inh: inactive; Efflux pump mplx: inactive; Arr AP2 block: inactive

How did COCc1cc(C)nc2sc(C(=O)Nc3ccccc3Br)c(N)c12 do in these assays?
Pemphigus Ab inh: inactive; Efflux pump mplx: inactive; Arr AP2 block: inactive

How did CC(=O)c1c(OC(=O)c2ccco2)c2ccccc2n1C do in these assays?
Neddyl block: inactive; Pemphigus Ab inh: inactive; Efflux pump mplx: inactive; Arr AP2 block: 63; Arr-AP2 CP1: inactive; GST GSH counter: inactive

Results for O=C(O)CN1C(=O)C2C3CCC(C3)C2C1=O (centres undefined) ?
Neddyl block: inactive; Pemphigus Ab inh: inactive

What do the screens show for `CC(C)N1CC(O)=C(c2nc3ccccc3[nH]2)C1=N`?
Neddyl block: inactive; Pemphigus Ab inh: inactive; Efflux pump mplx: inactive; Arr AP2 block: inactive

What do the screens show for `CCOC(=O)c1sc(NC(=O)CSc2n[nH]c(-c3ccncc3)n2)c(C#N)c1C`?
Neddyl block: inactive; Efflux pump mplx: inactive; Arr AP2 block: inactive

What do the screens show for `CCCCOCCCNC(=O)c1ccc(OCC)cc1`?
Neddyl block: inactive; Efflux pump mplx: inactive; Arr AP2 block: inactive

How did Cc1cc(C)n2nc(N)c(N=Nc3cccc(Cl)c3)c2n1 do in these assays?
Neddyl block: inactive; Pemphigus Ab inh: inactive; Efflux pump mplx: inactive; Arr AP2 block: 99; Arr-AP2 CP1: inactive; GST GSH counter: 62

What do the screens show for `COc1ccc(C2C(C#N)=C(N)OC(C(C)(C)C)=C2C#N)cc1OC` (centres undefined)?
Neddyl block: inactive; Pemphigus Ab inh: inactive; Efflux pump mplx: inactive; Arr AP2 block: inactive

What do the screens show for `CCSCc1nnc(SCC(=O)Nc2cccc(SC)c2)n1C`?
Neddyl block: inactive; Pemphigus Ab inh: inactive; Efflux pump mplx: inactive; Arr AP2 block: 99.2; Arr-AP2 CP1: inactive; GST GSH counter: inactive

Results for Cn1c(=O)cc(OCC(=O)NCc2cccs2)c2ccccc21 ?
Neddyl block: inactive; Pemphigus Ab inh: inactive; Efflux pump mplx: inactive; Arr AP2 block: inactive

Results for N#Cc1cccc(NC(=O)COC(=O)c2ccc[n+]([O-])c2)c1 ?
Neddyl block: inactive; Pemphigus Ab inh: inactive; Efflux pump mplx: inactive; Arr AP2 block: inactive

How did COC(=O)C1=C(C(C)=O)C(c2ccc(C)cc2)n2nnnc2N1 (centres undefined) do in these assays?
Neddyl block: inactive; Pemphigus Ab inh: inactive; Efflux pump mplx: inactive; Arr AP2 block: inactive

What do the screens show for `CCOC(=O)C1=C(COC(=O)c2ccc(C)s2)NC(=O)NC1C` (centres undefined)?
Neddyl block: inactive; Pemphigus Ab inh: inactive; Efflux pump mplx: inactive; Arr AP2 block: inactive

Results for COC(=O)c1cn(C(=O)c2cccc(C)c2)c2ccccc12 ?
Neddyl block: inactive; Pemphigus Ab inh: inactive; Efflux pump mplx: inactive; Arr AP2 block: inactive

Results for CC1CN(Cc2ccccc2)c2nc3c(c(=O)[nH]c(=O)n3C)n2C1 (centres undefined) ?
Neddyl block: inactive; Pemphigus Ab inh: inactive; Efflux pump mplx: inactive; Arr AP2 block: inactive

Results for CC1(C)Oc2ccc3ccc(=O)oc3c2/C(=C/Nc2ccc(O)cc2)C1=O ?
Neddyl block: inactive; Pemphigus Ab inh: inactive; Efflux pump mplx: inactive; Arr AP2 block: 55; Arr-AP2 CP1: inactive; GST GSH counter: inactive

Results for Clc1ccc(Sc2cc(N3CCOCC3)nc(-c3ccccc3)n2)cc1 ?
Neddyl block: inactive; Pemphigus Ab inh: inactive; Efflux pump mplx: inactive; Arr AP2 block: inactive

What do the screens show for `CCOc1cc(/C=C2\SC(N)=NC2=O)ccc1O`?
Neddyl block: inactive; Pemphigus Ab inh: inactive; Efflux pump mplx: inactive; Arr AP2 block: 61; Arr-AP2 CP1: inactive; GST GSH counter: inactive

Results for COc1ccc(-c2nc3ncccc3n2O)cc1 ?
Neddyl block: inactive; Pemphigus Ab inh: inactive; Efflux pump mplx: inactive; Arr AP2 block: inactive

How did O=C(COC(=O)C1CC2C=CC1C2)Nc1cccc(S(=O)(=O)N2CCOCC2)c1 (centres undefined) do in these assays?
Neddyl block: inactive; Pemphigus Ab inh: inactive; Efflux pump mplx: inactive; Arr AP2 block: inactive

How did C=CCN1C(=O)c2ccc(C(=O)OCC(=O)N(C)C3CCCCC3)cc2C1=O do in these assays?
Neddyl block: inactive; Pemphigus Ab inh: inactive; Efflux pump mplx: inactive; Arr AP2 block: inactive

What do the screens show for `CCN(C(=O)Cn1cc(C(=O)C(=O)N2CCOCC2)c2ccccc21)c1ccccc1`?
Neddyl block: inactive; Pemphigus Ab inh: inactive; Efflux pump mplx: inactive; Arr AP2 block: 66; Arr-AP2 CP1: inactive; GST GSH counter: inactive

Results for CC(C)c1nc2sc3c(NCc4ccco4)ncnc3c2c2c1COC(C)(C)C2 ?
Neddyl block: inactive; Pemphigus Ab inh: inactive; Efflux pump mplx: inactive; Arr AP2 block: 101; Arr-AP2 CP1: inactive; GST GSH counter: inactive
